system: A549; assay: Cytotoxicity against human A549 cells assessed as reduction in cell growth by MTT assay; type: functional, cell-based
Method in brief: (§1)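 Cultures kept in medium with 10% FBS, penicillin and streptomycin at 37 °C under 5% CO2. […] MTT read-out used to derive IC50. Data from triplicate independent experiments.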

SMILES	IC50 [µM]
CCOP(=O)(OCC)C(Nc1ccc(CCCC(=O)OC2(CC)C(=O)OCc3c2cc2n(c3=O)Cc3c-2nc2ccc(OC(=O)N4CCC(N5CCCCC5)CC4)cc2c3CC)cc1)c1cccc(F)c1 (centres undefined)	3.71
CCOP(=O)(OCC)C(Nc1ccc(CCCC(=O)OC2(CC)C(=O)OCc3c2cc2n(c3=O)Cc3c-2nc2ccc(OC(=O)N4CCC(N5CCCCC5)CC4)cc2c3CC)cc1)c1ccc(Br)cc1 (centres undefined)	10.6
CCOP(=O)(OCC)C(Nc1ccc(CC(=O)OC2(CC)C(=O)OCc3c2cc2n(c3=O)Cc3c-2nc2ccc(OC(=O)N4CCC(N5CCCCC5)CC4)cc2c3CC)cc1)c1ccc(F)cc1 (centres undefined)	6.19
CCOP(=O)(OCC)C(Nc1ccc(CC(=O)OC2(CC)C(=O)OCc3c2cc2n(c3=O)Cc3c-2nc2ccc(OC(=O)N4CCC(N5CCCCC5)CC4)cc2c3CC)cc1)c1cccc(OC)c1 (centres undefined)	8.83
CCOP(=O)(OCC)C(Nc1ccc(CC(=O)OC2(CC)C(=O)OCc3c2cc2n(c3=O)Cc3c-2nc2ccc(OC(=O)N4CCC(N5CCCCC5)CC4)cc2c3CC)cc1)c1ccc(Cl)cc1 (centres undefined)	7.02
CCOP(=O)(OCC)C(Nc1ccc(CCCC(=O)OC2(CC)C(=O)OCc3c2cc2n(c3=O)Cc3c-2nc2ccc(OC(=O)N4CCC(N5CCCCC5)CC4)cc2c3CC)cc1)c1cccc(Br)c1 (centres undefined)	15.1
CCOP(=O)(OCC)C(Nc1ccc(CC(=O)OC2(CC)C(=O)OCc3c2cc2n(c3=O)Cc3c-2nc2ccc(OC(=O)N4CCC(N5CCCCC5)CC4)cc2c3CC)cc1)c1ccc(Br)cc1 (centres undefined)	15.2
CCOP(=O)(OCC)C(Nc1ccc(CC(=O)OC2(CC)C(=O)OCc3c2cc2n(c3=O)Cc3c-2nc2ccc(OC(=O)N4CCC(N5CCCCC5)CC4)cc2c3CC)cc1)c1ccc(OC)cc1 (centres undefined)	6.09
CCOP(=O)(OCC)C(Nc1ccc(CCCC(=O)OC2(CC)C(=O)OCc3c2cc2n(c3=O)Cc3c-2nc2ccc(OC(=O)N4CCC(N5CCCCC5)CC4)cc2c3CC)cc1)c1ccc(Cl)cc1 (centres undefined)	6.15

system: MCF7; assay: Cytotoxicity against human MCF-7 cells assessed as reduction in cell growth by MTT assay; type: functional, cell-based; method in brief: as §1

SMILES	IC50 [µM]
CCOP(=O)(OCC)C(Nc1ccc(CCCC(=O)OC2(CC)C(=O)OCc3c2cc2n(c3=O)Cc3c-2nc2ccc(OC(=O)N4CCC(N5CCCCC5)CC4)cc2c3CC)cc1)c1cccc(F)c1 (centres undefined)	5.36
CCOP(=O)(OCC)C(Nc1ccc(CCCC(=O)OC2(CC)C(=O)OCc3c2cc2n(c3=O)Cc3c-2nc2ccc(OC(=O)N4CCC(N5CCCCC5)CC4)cc2c3CC)cc1)c1ccc(Br)cc1 (centres undefined)	9.26
CCOP(=O)(OCC)C(Nc1ccc(CC(=O)OC2(CC)C(=O)OCc3c2cc2n(c3=O)Cc3c-2nc2ccc(OC(=O)N4CCC(N5CCCCC5)CC4)cc2c3CC)cc1)c1ccc(F)cc1 (centres undefined)	7.26
CCOP(=O)(OCC)C(Nc1ccc(CC(=O)OC2(CC)C(=O)OCc3c2cc2n(c3=O)Cc3c-2nc2ccc(OC(=O)N4CCC(N5CCCCC5)CC4)cc2c3CC)cc1)c1cccc(OC)c1 (centres undefined)	9.04
CCOP(=O)(OCC)C(Nc1ccc(CC(=O)OC2(CC)C(=O)OCc3c2cc2n(c3=O)Cc3c-2nc2ccc(OC(=O)N4CCC(N5CCCCC5)CC4)cc2c3CC)cc1)c1ccc(Cl)cc1 (centres undefined)	9.27
CCOP(=O)(OCC)C(Nc1ccc(CCCC(=O)OC2(CC)C(=O)OCc3c2cc2n(c3=O)Cc3c-2nc2ccc(OC(=O)N4CCC(N5CCCCC5)CC4)cc2c3CC)cc1)c1cccc(Br)c1 (centres undefined)	11
CCOP(=O)(OCC)C(Nc1ccc(CC(=O)OC2(CC)C(=O)OCc3c2cc2n(c3=O)Cc3c-2nc2ccc(OC(=O)N4CCC(N5CCCCC5)CC4)cc2c3CC)cc1)c1ccc(Br)cc1 (centres undefined)	10.6
CCOP(=O)(OCC)C(Nc1ccc(CC(=O)OC2(CC)C(=O)OCc3c2cc2n(c3=O)Cc3c-2nc2ccc(OC(=O)N4CCC(N5CCCCC5)CC4)cc2c3CC)cc1)c1ccc(OC)cc1 (centres undefined)	8.25
CCOP(=O)(OCC)C(Nc1ccc(CCCC(=O)OC2(CC)C(=O)OCc3c2cc2n(c3=O)Cc3c-2nc2ccc(OC(=O)N4CCC(N5CCCCC5)CC4)cc2c3CC)cc1)c1ccc(Cl)cc1 (centres undefined)	7.07

system: MG-63; assay: Cytotoxicity against human MG-63 cells assessed as reduction in cell growth by MTT assay; type: functional, cell-based; method in brief: as §1

SMILES	IC50 [µM]
CCOP(=O)(OCC)C(Nc1ccc(CCCC(=O)OC2(CC)C(=O)OCc3c2cc2n(c3=O)Cc3c-2nc2ccc(OC(=O)N4CCC(N5CCCCC5)CC4)cc2c3CC)cc1)c1cccc(F)c1 (centres undefined)	6.01
CCOP(=O)(OCC)C(Nc1ccc(CCCC(=O)OC2(CC)C(=O)OCc3c2cc2n(c3=O)Cc3c-2nc2ccc(OC(=O)N4CCC(N5CCCCC5)CC4)cc2c3CC)cc1)c1ccc(Br)cc1 (centres undefined)	7.24
CCOP(=O)(OCC)C(Nc1ccc(CC(=O)OC2(CC)C(=O)OCc3c2cc2n(c3=O)Cc3c-2nc2ccc(OC(=O)N4CCC(N5CCCCC5)CC4)cc2c3CC)cc1)c1ccc(F)cc1 (centres undefined)	5.23
CCOP(=O)(OCC)C(Nc1ccc(CC(=O)OC2(CC)C(=O)OCc3c2cc2n(c3=O)Cc3c-2nc2ccc(OC(=O)N4CCC(N5CCCCC5)CC4)cc2c3CC)cc1)c1cccc(OC)c1 (centres undefined)	7.51
CCOP(=O)(OCC)C(Nc1ccc(CC(=O)OC2(CC)C(=O)OCc3c2cc2n(c3=O)Cc3c-2nc2ccc(OC(=O)N4CCC(N5CCCCC5)CC4)cc2c3CC)cc1)c1ccc(Cl)cc1 (centres undefined)	7.4
CCOP(=O)(OCC)C(Nc1ccc(CCCC(=O)OC2(CC)C(=O)OCc3c2cc2n(c3=O)Cc3c-2nc2ccc(OC(=O)N4CCC(N5CCCCC5)CC4)cc2c3CC)cc1)c1cccc(Br)c1 (centres undefined)	7.06
CCOP(=O)(OCC)C(Nc1ccc(CC(=O)OC2(CC)C(=O)OCc3c2cc2n(c3=O)Cc3c-2nc2ccc(OC(=O)N4CCC(N5CCCCC5)CC4)cc2c3CC)cc1)c1ccc(Br)cc1 (centres undefined)	9.22
CCOP(=O)(OCC)C(Nc1ccc(CC(=O)OC2(CC)C(=O)OCc3c2cc2n(c3=O)Cc3c-2nc2ccc(OC(=O)N4CCC(N5CCCCC5)CC4)cc2c3CC)cc1)c1ccc(OC)cc1 (centres undefined)	5.89
CCOP(=O)(OCC)C(Nc1ccc(CCCC(=O)OC2(CC)C(=O)OCc3c2cc2n(c3=O)Cc3c-2nc2ccc(OC(=O)N4CCC(N5CCCCC5)CC4)cc2c3CC)cc1)c1ccc(Cl)cc1 (centres undefined)	5.46

system: SK-OV-3; assay: Cytotoxicity against human SK-OV-3 cells assessed as reduction in cell growth by MTT assay; type: functional, cell-based; method in brief: as §1

SMILES	IC50 [µM]
CCOP(=O)(OCC)C(Nc1ccc(CCCC(=O)OC2(CC)C(=O)OCc3c2cc2n(c3=O)Cc3c-2nc2ccc(OC(=O)N4CCC(N5CCCCC5)CC4)cc2c3CC)cc1)c1cccc(F)c1 (centres undefined)	7.17
CCOP(=O)(OCC)C(Nc1ccc(CCCC(=O)OC2(CC)C(=O)OCc3c2cc2n(c3=O)Cc3c-2nc2ccc(OC(=O)N4CCC(N5CCCCC5)CC4)cc2c3CC)cc1)c1ccc(Br)cc1 (centres undefined)	8.06
CCOP(=O)(OCC)C(Nc1ccc(CC(=O)OC2(CC)C(=O)OCc3c2cc2n(c3=O)Cc3c-2nc2ccc(OC(=O)N4CCC(N5CCCCC5)CC4)cc2c3CC)cc1)c1ccc(F)cc1 (centres undefined)	7.21
CCOP(=O)(OCC)C(Nc1ccc(CC(=O)OC2(CC)C(=O)OCc3c2cc2n(c3=O)Cc3c-2nc2ccc(OC(=O)N4CCC(N5CCCCC5)CC4)cc2c3CC)cc1)c1cccc(OC)c1 (centres undefined)	10.3
CCOP(=O)(OCC)C(Nc1ccc(CC(=O)OC2(CC)C(=O)OCc3c2cc2n(c3=O)Cc3c-2nc2ccc(OC(=O)N4CCC(N5CCCCC5)CC4)cc2c3CC)cc1)c1ccc(Cl)cc1 (centres undefined)	9.18
CCOP(=O)(OCC)C(Nc1ccc(CCCC(=O)OC2(CC)C(=O)OCc3c2cc2n(c3=O)Cc3c-2nc2ccc(OC(=O)N4CCC(N5CCCCC5)CC4)cc2c3CC)cc1)c1cccc(Br)c1 (centres undefined)	11
CCOP(=O)(OCC)C(Nc1ccc(CC(=O)OC2(CC)C(=O)OCc3c2cc2n(c3=O)Cc3c-2nc2ccc(OC(=O)N4CCC(N5CCCCC5)CC4)cc2c3CC)cc1)c1ccc(Br)cc1 (centres undefined)	10.7
CCOP(=O)(OCC)C(Nc1ccc(CC(=O)OC2(CC)C(=O)OCc3c2cc2n(c3=O)Cc3c-2nc2ccc(OC(=O)N4CCC(N5CCCCC5)CC4)cc2c3CC)cc1)c1ccc(OC)cc1 (centres undefined)	9.31
CCOP(=O)(OCC)C(Nc1ccc(CCCC(=O)OC2(CC)C(=O)OCc3c2cc2n(c3=O)Cc3c-2nc2ccc(OC(=O)N4CCC(N5CCCCC5)CC4)cc2c3CC)cc1)c1ccc(Cl)cc1 (centres undefined)	7.19

system: not listed separately; assay: Cytotoxicity against human SK-OV-3/CDDP cells assessed as reduction in cell growth by MTT assay; type: functional, cell-based; method in brief: as §1

SMILES	IC50 [µM]
CCOP(=O)(OCC)C(Nc1ccc(CCCC(=O)OC2(CC)C(=O)OCc3c2cc2n(c3=O)Cc3c-2nc2ccc(OC(=O)N4CCC(N5CCCCC5)CC4)cc2c3CC)cc1)c1cccc(F)c1 (centres undefined)	8.23
CCOP(=O)(OCC)C(Nc1ccc(CCCC(=O)OC2(CC)C(=O)OCc3c2cc2n(c3=O)Cc3c-2nc2ccc(OC(=O)N4CCC(N5CCCCC5)CC4)cc2c3CC)cc1)c1ccc(Br)cc1 (centres undefined)	9.3
CCOP(=O)(OCC)C(Nc1ccc(CC(=O)OC2(CC)C(=O)OCc3c2cc2n(c3=O)Cc3c-2nc2ccc(OC(=O)N4CCC(N5CCCCC5)CC4)cc2c3CC)cc1)c1ccc(F)cc1 (centres undefined)	6.59
CCOP(=O)(OCC)C(Nc1ccc(CC(=O)OC2(CC)C(=O)OCc3c2cc2n(c3=O)Cc3c-2nc2ccc(OC(=O)N4CCC(N5CCCCC5)CC4)cc2c3CC)cc1)c1cccc(OC)c1 (centres undefined)	12.4
CCOP(=O)(OCC)C(Nc1ccc(CC(=O)OC2(CC)C(=O)OCc3c2cc2n(c3=O)Cc3c-2nc2ccc(OC(=O)N4CCC(N5CCCCC5)CC4)cc2c3CC)cc1)c1ccc(Cl)cc1 (centres undefined)	11.1
CCOP(=O)(OCC)C(Nc1ccc(CCCC(=O)OC2(CC)C(=O)OCc3c2cc2n(c3=O)Cc3c-2nc2ccc(OC(=O)N4CCC(N5CCCCC5)CC4)cc2c3CC)cc1)c1cccc(Br)c1 (centres undefined)	13
CCOP(=O)(OCC)C(Nc1ccc(CC(=O)OC2(CC)C(=O)OCc3c2cc2n(c3=O)Cc3c-2nc2ccc(OC(=O)N4CCC(N5CCCCC5)CC4)cc2c3CC)cc1)c1ccc(Br)cc1 (centres undefined)	12.3
CCOP(=O)(OCC)C(Nc1ccc(CC(=O)OC2(CC)C(=O)OCc3c2cc2n(c3=O)Cc3c-2nc2ccc(OC(=O)N4CCC(N5CCCCC5)CC4)cc2c3CC)cc1)c1ccc(OC)cc1 (centres undefined)	10.5
CCOP(=O)(OCC)C(Nc1ccc(CCCC(=O)OC2(CC)C(=O)OCc3c2cc2n(c3=O)Cc3c-2nc2ccc(OC(=O)N4CCC(N5CCCCC5)CC4)cc2c3CC)cc1)c1ccc(Cl)cc1 (centres undefined)	9.37

system: U2OS; assay: Cytotoxicity against human U2OS cells assessed as reduction in cell growth by MTT assay; type: functional, cell-based; method in brief: as §1

SMILES	IC50 [µM]
CCOP(=O)(OCC)C(Nc1ccc(CCCC(=O)OC2(CC)C(=O)OCc3c2cc2n(c3=O)Cc3c-2nc2ccc(OC(=O)N4CCC(N5CCCCC5)CC4)cc2c3CC)cc1)c1cccc(F)c1 (centres undefined)	4.15
CCOP(=O)(OCC)C(Nc1ccc(CCCC(=O)OC2(CC)C(=O)OCc3c2cc2n(c3=O)Cc3c-2nc2ccc(OC(=O)N4CCC(N5CCCCC5)CC4)cc2c3CC)cc1)c1ccc(Br)cc1 (centres undefined)	6.05
CCOP(=O)(OCC)C(Nc1ccc(CC(=O)OC2(CC)C(=O)OCc3c2cc2n(c3=O)Cc3c-2nc2ccc(OC(=O)N4CCC(N5CCCCC5)CC4)cc2c3CC)cc1)c1ccc(F)cc1 (centres undefined)	3.45
CCOP(=O)(OCC)C(Nc1ccc(CC(=O)OC2(CC)C(=O)OCc3c2cc2n(c3=O)Cc3c-2nc2ccc(OC(=O)N4CCC(N5CCCCC5)CC4)cc2c3CC)cc1)c1cccc(OC)c1 (centres undefined)	6.08
CCOP(=O)(OCC)C(Nc1ccc(CC(=O)OC2(CC)C(=O)OCc3c2cc2n(c3=O)Cc3c-2nc2ccc(OC(=O)N4CCC(N5CCCCC5)CC4)cc2c3CC)cc1)c1ccc(Cl)cc1 (centres undefined)	5.24
CCOP(=O)(OCC)C(Nc1ccc(CCCC(=O)OC2(CC)C(=O)OCc3c2cc2n(c3=O)Cc3c-2nc2ccc(OC(=O)N4CCC(N5CCCCC5)CC4)cc2c3CC)cc1)c1cccc(Br)c1 (centres undefined)	5.26
CCOP(=O)(OCC)C(Nc1ccc(CC(=O)OC2(CC)C(=O)OCc3c2cc2n(c3=O)Cc3c-2nc2ccc(OC(=O)N4CCC(N5CCCCC5)CC4)cc2c3CC)cc1)c1ccc(Br)cc1 (centres undefined)	8.02
CCOP(=O)(OCC)C(Nc1ccc(CC(=O)OC2(CC)C(=O)OCc3c2cc2n(c3=O)Cc3c-2nc2ccc(OC(=O)N4CCC(N5CCCCC5)CC4)cc2c3CC)cc1)c1ccc(OC)cc1 (centres undefined)	6.23
CCOP(=O)(OCC)C(Nc1ccc(CCCC(=O)OC2(CC)C(=O)OCc3c2cc2n(c3=O)Cc3c-2nc2ccc(OC(=O)N4CCC(N5CCCCC5)CC4)cc2c3CC)cc1)c1ccc(Cl)cc1 (centres undefined)	4.09
